Assay outcomes from PubChem.
STAT3 activator: increases IL-6 driven STAT3 reporter signal; U3A cells, IL-6 STAT3-luciferase reporter, luminescence; 100% = signal with IL-6 EC80 alone; activation (% of control), % at 5.6 µM; 190,000 tested, 0.91% active; AID 871;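 active = activation above the screen-wide mean of compound activation plus 3 SD, cut at about 130% in these data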;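 also: 0% = background luminescence of wells with medium and substrate only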
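Material: STAT3-luciferase reporter U3A cells; Probe or stimulus: IL-6 (33 ng/mL); Incubation: compound pre-incubation 1 h before IL-6, then 6 h stimulation at 37 °C; Technique: luminescence from STAT3-driven luciferase reporter; Evaluation: % activation versus median of IL-6-stimulated wells; Controls: IL-6-only high control.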
STAT1 blocker: inhibitors of IFN-gamma induced STAT1 signaling; NIH 3T3 STAT1-luciferase reporter, luminescence; inhibition, % at 5.5 µM; 200,000 tested, 0.35% active;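 active = inhibition above a set limit, the mean inhibition across all tested compounds plus 3 SD, cut at about 34% in these data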;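 also: 0% = IFN-gamma with DMSO and 100% = IFN-gamma with 300 µM nifuroxazide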
STAT3 inh: inhibitors of IL-6 induced STAT3 signaling; U3A cells, IL-6 STAT3-luciferase reporter, luminescence; host cell line lacks STAT1; inhibition, % at 5.5 µM; 190,000 tested, 0.89% active; AID 862;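 active = inhibition above the mean inhibition across all screened compounds plus 3 SD, cut at about 44% in these data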;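 also: 0% = DMSO only wells and 100% = 100 µM nifuroxazide control wells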
STAT1 act: STAT1 signaling activation; NIH 3T3 STAT1-luciferase reporter, IFN-gamma, luminescence; 100% = IFN-gamma alone, no compound; activation (% of control), % at 5.5 µM; 200,000 tested, 2.6% active; AID 932;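 active = activation above the screen-wide mean activation plus 3 SD, cut at about 130% in these data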;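 also: raw ratio to IFN-gamma control signal so 100% means no change and 0% no light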
* = called active by the depositor; . = no result shown. Rows were chosen to be rich in hits. Some 4.3% of all compounds tested hit in one or more screens of this group.

SMILES | STAT3 activator | STAT1 blocker | STAT3 inh | STAT1 act
CC1Cc2cc(/C(O)=C3/C(=O)C(=O)N(CCCn4ccnc4)C3c3ccco3)ccc2O1 (centres undefined) | 97 | -35 | 8 | 132*
CC(C)(C)NC(=S)NCCc1ccccc1 | 104 | -33 | -9 | 130*
N=C1C(c2nc3ccccc3s2)=C(O)CN1c1ccccc1 | 103 | -55 | 4 | 149*
COc1ccc(CCCC(=O)NCc2ccccc2)cc1C | 103 | -8 | 0 | 107
O=C(COC(=O)CNC(=O)c1ccccc1F)Nc1cccnc1Cl | 99 | 3 | 3 | 96
O=C(CCCc1cccs1)Nc1nc2c(s1)CCCC2 | 133* | -7 | -36 | 106
CCC(=O)c1ccc(OCc2ccc(C(=O)OC)cc2)c(OC)c1 | 103 | 3 | -3 | 98
CC(C)Cc1nnc(NC(=O)Cc2ccc([N+](=O)[O-])cc2)s1 | 95 | 2 | 10 | 98
CCCOC(=O)c1ccc(NC(=O)CC(C)(C)C)cc1 | 112 | -50 | -9 | 144*
COc1ccc(C)cc1N(C(=O)COc1cccc(F)c1)c1nc2ccccc2s1 | 134* | -3 | -36 | 102
CN1C(=O)CC(C(=O)Nc2ccccc2F)SC1=Nc1ccc2c(c1)OCO2 (centres undefined) | 103 | -4 | 1 | 100
CC(=O)Oc1oc(-c2ccccc2)nc1/C=N/c1ccccn1 | 98 | -32 | 6 | 129*
CC(=O)C1=C(O)C(=O)N(c2ccc(C)cc2)C1c1ccccn1 (centres undefined) | 100 | 2 | 2 | 94
O=C(CS(=O)(=O)c1ccc(Cl)cc1)NCCS(=O)(=O)c1ccc(Cl)cc1 | 103 | 2 | 3 | 98
Cc1cccc(/C(N)=N/OC(=O)c2cccnc2)c1 | 87 | -37 | 18 | 133*
CN1CCN(c2nc(-c3ccco3)cc(C(F)(F)F)n2)CC1 | 84 | 2 | 23 | 98
O=C(CN1CC(=O)Nc2ccccc21)NCCc1ccc(Cl)cc1Cl | 108 | -6 | 0 | 104
O=C(Nc1cnc2ccccc2c1)N1CCOCC1 | 104 | -13 | 1 | 112
CCCNC(=O)C1CCN(c2cc(-c3ccccc3)nc3ncnn23)CC1 | 101 | 9 | 5 | 91
CCc1cccc(NC(=O)Nc2cccs2)c1 | 103 | -36 | 1 | 133*
CCC(SC1=N/C(=C/c2ccccc2OC)C(=O)N1c1ccccc1)C(=O)Nc1cc(C)on1 (centres undefined) | 97 | 11 | 9 | 90
Cc1cc(NC(=O)CSc2nc3ccccc3c(=O)n2C(C)c2ccccc2)no1 (centres undefined) | 134* | 12 | -33 | 89
O=C(Cc1ncc(C(F)(F)F)cc1Cl)NCc1ccco1 | 99 | 3 | 2 | 97
Cc1ccc(C2=NCN(c3ccc(C(=O)O)cc3)C(=S)N2)cc1 | 106 | -37 | -5 | 136*
Cc1c(Cl)ccc2c(C(=O)NCCN3CCCCC3)cc(-c3ccccn3)nc12 | 134* | -20 | -42 | 116
SMILES | STAT3 activator | STAT1 blocker | STAT3 inh | STAT1 act
CCCCCCN1C=CC(=C2C(=O)c3ccccc3C2=O)C=C1 | 16 | 81* | 100* | 24
COC(=O)c1ccc(COC(=O)c2ccccn2)cc1 | 103 | -36 | 0 | 133*
O=C(Nc1ccc(Cl)cc1)c1ccc(Br)cc1F | 101 | -43 | -2 | 140*
CSc1nsc(/C=C/Nc2ccc(C)c(C)c2)c1C#N | 97 | 2 | 7 | 97
O=C(NCCN1C(=O)C2C3C=CC(C3)C2C1=O)Nc1ccc(Br)cc1 (centres undefined) | 111 | -46 | -3 | 141*
Cc1csc(NC(=O)c2ccc(S(C)(=O)=O)cc2)n1 | 107 | -34 | -7 | 130*
C#CCOCCOCCOCCNc1nc(N2CCN(C(=O)[C@H](CCC(=O)O)n3cc(C(N)CO)nn3)CC2)nc(N2CCN(C(=O)[C@H](CCC(=O)O)n3cc(C(N)[C@H](C)CC)nn3)CC2)n1 (some centres undefined) | . | -7 | . | 108
COc1cc(CNc2ccc(N3CCCC3)cc2)ccc1OCc1ccccc1 | 134* | -24 | -31 | 121
Cc1nc(-c2ccc(C(=O)Nc3ccccc3F)cc2)cs1 | 25 | 75* | 88* | 31
COc1cccc(NC(=S)N2CCn3c(nc4ccccc43)C2)c1 | 98 | 4 | 4 | 96
COc1ccc(NC(=O)C2CCCO2)cc1 (centres undefined) | 99 | 6 | 5 | 95
Cc1cc(C(=O)N/N=C2\CC(=O)c3ccccc32)c(C)n1-c1ccccc1 | 92 | -43 | 14 | 137*
Cc1cccc(C(=O)NCC(=O)OCC(=O)c2cc(C)n(CC3CCCO3)c2C)c1 (centres undefined) | 101 | -6 | -1 | 105
O=C(c1ccco1)n1c(=S)nc2ccccn21 | 106 | -48 | 1 | 144*
CC(=O)Nc1cccc(-c2cn3ccc(C)cc3n2)c1 | 80 | -33 | 25 | 129*
CN1CCN(C(=O)c2cc(C(C)(C)C)cc(C(C)(C)C)c2)CC1 | 99 | 8 | 6 | 91
O=C(/C=C/c1ccc(Cl)cc1Cl)N1CCc2ccccc21 | 97 | -45 | 9 | 141*
CCOC(=O)N1CCC(N2CCCC(CO)(Cc3cccc(OC)c3)C2)CC1 (centres undefined) | 107 | -5 | -2 | 105
CCOc1ccc(N2C(=O)Nc3ccccc3C2(O)C(=O)N2CCN(c3ccccn3)CC2)cc1 (centres undefined) | 102 | -3 | 5 | 102
CC(C)c1ccc(OCC(=O)N2CCCCCC2)c(Br)c1 | 114 | -40 | -5 | 137*
O=C(CC(=O)c1cc(Cl)ccc1O)c1ccccc1 | 108 | -34 | -4 | 131*
CCN1CCN(c2ccc(S(=O)(=O)N3CCCC3)cn2)CC1 | 99 | -7 | 3 | 105
O=C(Nc1cccc(NC(=O)c2ncn[nH]2)c1)c1cccc(Cl)c1 | 101 | 2 | 0 | 98
COc1ccccc1/C=C/C=N/NC(=O)c1ccccn1 | 80 | -35 | 28 | 133*
Cc1ccccc1NC(=O)N1CCCC(c2nc(-c3ccc(C(C)C)cc3)no2)C1 (centres undefined) | 98 | -39 | 12 | 135*
SMILES | STAT3 activator | STAT1 blocker | STAT3 inh | STAT1 act
Cc1ccccc1-c1nnc(SCC#N)o1 | 99 | -12 | 4 | 110
N/C(=N\N=C\c1ccc(O)cc1)c1nonc1N | 75 | -18 | 33 | 115
Cc1cc(C)c(S(=O)(=O)/N=C2/C=C(Sc3ncn[nH]3)C(=O)c3ccccc32)cc1C | 143* | 1 | -55 | 99
N/C(=N\OC(=O)c1ccccc1)c1ccccn1 | 41 | 71* | 72* | 33
FC(F)Oc1ccc(NC(=S)NNc2ccnc3cc(Cl)ccc23)cc1 | 105 | -8 | -3 | 107
Cc1cccc(NC(=O)Cc2noc3ccccc23)c1 | 113 | -42 | -13 | 140*
Cc1ccc(C(=O)NCCc2ccc(F)cc2)s1 | 93 | -35 | 13 | 129*
O=C(CSc1nnc(-c2ccco2)o1)c1ccc[nH]1 | 111 | -33 | -5 | 130*
CCN1CCN(CCOc2cccc(Oc3ccccc3)c2)CC1 | 104 | -2 | -1 | 100
CCOC(=O)c1sc2nc3n(c(=O)c2c1C)CCC3 | 87 | -10 | 16 | 109
CC(C)N(Cc1nccn1C)C(=O)CCc1nnc(CCCc2ccccc2)o1 | 112 | -40 | -8 | 137*
